Lung fibro prol: antiproliferative effect on LL 47 fibroblasts – human, LL 47 cells, CellTiter-Glo luminescence, primary screen | AID 719, 2007 | 85,000 tested, 1.1% active | LL 47 human lung fibroblast viability, ATP luminescence; hits give low values | viability, % at 10 µM;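 active = viability at or below 50% in the single dose screen; inactive = viability above 50%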;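 note: compound exposure lasted 72 h before the ATP readout; 100% = median luminescence of untreated cell-only wells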
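Material: human LL 47 lung fibroblast cells; quantity: 1,150 cells/well; medium: IMEM plus 15% FBS; doses: 0.1% DMSO in all compound wells; timing: overnight attachment after seeding, then 72 h compound exposure at 37 °C; detection: CellTiter-Glo luminescence; measure: % viability of median cell-only signal; controls: cell-only wells, no compound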
Jurkat tox 60K: cytotoxicity toward Jurkat T cells, primary screen, cytotoxicity control, cell-based, Jurkat E6.1, 60K MLSMR library. Jurkat E6.1 viability, ATP luminescence, 48 h. 56,000 tested, 1.2% active. inhibition, % at 4 µM;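 active = inhibition above the mean inhibition of all tested compounds plus 3 SD, cut at about 28% in these data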
Ecoli WT expand: growth inhibitors of wild-type E. coli, primary screen, strain BW25113, expanded library, OD600. AID 710, 2007. growth inhibition, % at 100 µM. OD600 absorbance. 98,000 tested, 0.15% active;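 active = growth inhibition above about 50% at one test dose, limit read from the data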;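 note: growth measured after 20 h incubation at 37 °C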
H69AR inhibit: proliferation blockers of H69AR lung cancer cells, primary screen, cell-based, human, 86K library | viability, % at 10 µM | H69AR lung tumor viability, ATP luminescence, 72 h; hits give low values | 85,000 tested, 6% active | AID 598, 2007;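 active = viability at or below 40%; inactive = viability above 40%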;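 note: multidrug resistant small cell line overexpressing MRP-1 efflux transporter; 100% = mean luminescence of untreated control wells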
tolC growth inh: growth inhibitors of E. coli tolC mutant, primary screen, strain BW25113 ΔtolC::kan, 384-well | growth inhibition, % at 10 µM (by protocol) | 65,000 tested, 2.2% active | OD615 | AID 573, 2007;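 active = growth inhibition at or above a cutoff equal to the mean over every tested compound plus 3 SD, cut at about 60% in these data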;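 note: growth measured after 20 h incubation at 37 °C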
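Material: E. coli BW25113 ΔtolC::kan, tolC deletion mutant strain. Measure: percent growth inhibition. Schedule: 37 °C, 20 h exposure. Doses: single-point testing at 10 µM. Signal: A615 absorbance measurement. Buffer or medium: kanamycin-containing LB broth (50 µg/mL).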
HUVEC prolif 384: inhibitors of HUVEC proliferation, primary screen, cell-based, 384-well; CellTiter-Glo luminescence, 72 h; hits give low values; viability, % at 10 µM (by protocol); 86,000 tested, 1.1% active;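 active = viability at or below 30%; inactive = viability above 30%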;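 note: 100% = median luminescence of DMSO-only cell control wells on each plate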
The depositor's hits bear a star; . = not tested or not shown. Only some compounds are listed: those with a hit (about 6.4% of all), similar ones and a draw of the others.

SMILES | Lung fibro prol | Jurkat tox 60K | Ecoli WT expand | H69AR inhibit | tolC growth inh | HUVEC prolif 384
CC(=O)Nc1sc(NC(=O)c2ccccc2)nc1-c1cccs1 | 107 | . | -10 | 55 | -11 | 97
Cc1nnc(NC(=O)CSc2nc3ccccc3o2)s1 | 106 | . | . | 107 | . | 97
Cc1ccnc(N(C(=O)c2cccs2)C(=O)c2cccs2)c1 | 95 | 5 | 9 | 71 | -6 | 87
CC(Oc1ccc(Cl)cc1Cl)c1nc(-c2ccc(NC(=O)c3ccco3)cc2)no1 (configuration not stated) | 105 | . | -15 | 69 | . | 88
COCCn1c(-c2ccc(-c3ccccc3Cl)o2)nc2c1c(=O)[nH]c(=O)n2CC(C)C | 60 | -1 | -13 | 18* | -15 | 37
CCn1cc(C(=O)NCc2cccs2)c(=O)c2cc(S(=O)(=O)N3CCOCC3)ccc21 | 96 | 9 | . | 65 | -7 | 98
O=C(Nc1nc(N2C(=O)c3ccccc3C2=O)n(-c2ccccc2)n1)c1ccc(Cl)cc1 | 98 | . | -5 | 54 | . | 94
CC(C)OC(=O)CC(=O)CSc1nc2c(cc1C#N)CCC2 | 93 | -2 | 0 | 24* | -24 | 81
O=C(Nc1ccc(-c2nc3ccc(NC(=O)c4cccs4)cc3[nH]2)cc1)c1cccs1 | 41* | . | -8 | 3.1* | . | 4.1*
CCOC(=O)C1CCCCN1Cc1ccccc1C(F)(F)F (configuration not stated) | 98 | 5 | . | 93 | -8 | 95
Cn1nc(CC(=O)Nc2ccc(N3CCN(C(=O)OC(C)(C)C)CC3)cc2)c2ccccc2c1=O | 96 | 99* | -24 | 37* | 11 | 70
Cc1ccc(Cn2ccc(NC(=O)c3c(-c4ccccc4Cl)noc3C)n2)cc1 | 105 | . | -10 | 98 | 14 | 93
Cc1ccc2c(CC(=O)OCc3nc(N)nc(Nc4ccccc4C)n3)coc2c1 | 103 | 4 | 3 | 88 | 72* | 91
CCOc1ccc(OCCCCN2CCCC2)cc1 | 93 | . | 6 | 74 | . | 91
O=c1ccsn1Cc1ccccc1 | 8.6* | -3 | 100* | 1.3* | 100* | 83
Cc1cc(C)n(CC(O)CN2c3ccccc3Sc3ccccc32)n1 (configuration not stated) | 85 | 1 | -20 | 75 | 41 | 60
COc1ccccc1NC(=O)Cc1nn(C)c(=O)c2ccccc12 | 105 | 58* | -1 | 89 | 7 | 86
CCOc1ccc(NC(=NCc2ccc3c(c2)OCO3)SC2CC(=O)N(c3ccc(OCC)cc3)C2=O)cc1 (configuration not stated) | 43* | . | . | 101 | . | 26*
Cc1ccc(-c2n[nH]c3c2CCC3)cc1 | 99 | . | 27 | 97 | . | 94
O=C(CN1CCN(c2ncc(C(F)(F)F)cc2Cl)CC1)NCCNc1ncc(C(F)(F)F)cc1Cl | 102 | . | 5 | 3.8* | . | 76
COc1ccc(S(=O)(=O)C(C#N)c2nc3ccccc3nc2N2CCCC(C)C2)cc1 (configuration not stated) | 92 | -4 | -5 | 91 | 68* | 76
COc1cc2nc(NCCN3CCOCC3)n3nc(-c4ccccc4)nc3c2cc1OC | 106 | 2 | . | 66 | 5 | 83
CCC(CC)C(=O)NCCc1ccc(F)cc1 | 106 | . | 2 | 94 | . | 84
CCOc1ccc(N2C(=O)/C(=C/c3cc(OC)c(OC)c(OC)c3)N(CC(=O)OC)C2=S)cc1 | 95 | . | -10 | 25* | . | 62
CCOC(=O)/C(=N/Nc1ccc(Cl)cc1)S(=O)(=O)c1ccccc1 | 98 | . | -3 | 96 | . | 102
SMILES | Lung fibro prol | Jurkat tox 60K | Ecoli WT expand | H69AR inhibit | tolC growth inh | HUVEC prolif 384
CCC(CC)c1nnc(NC(=O)c2c(-c3ccccc3)noc2C)s1 | 101 | 2 | -2 | 76 | 79* | 99
Cc1nn(-c2ccccc2)c(C)c1C(=O)OCC(=O)NC(=O)NC1CCCC1 | 99 | . | 8 | 67 | . | 97
N#Cc1c(N)oc(-c2ccc3c(c2)OCO3)c1-c1ccc2c(c1)OCO2 | 99 | . | -3 | 22* | 72* | 96
COc1cc(C(=O)Nc2ccc(N(C)C)cc2)cc(OC)c1OC | 97 | 7 | -8 | 33* | 5 | 81
CCCS(=O)(=O)N1CCN(S(=O)(=O)c2ccc(F)cc2)CC1 | 96 | 3 | -10 | 93 | -11 | 96
CCn1nnnc1-c1ccc(OC)c(S(=O)(=O)NCCc2ccccc2)c1 | 98 | -6 | . | 90 | -3 | 104
CCSc1ccccc1C(=O)n1nnc2ccccc21 | 86 | 0 | -1 | 12* | -13 | 81
Oc1oc(-c2ccccc2)nc1C=Nc1cccc2ccccc12 | 94 | . | -17 | 20* | . | 67
CCn1c(COc2ccccc2)nnc1SCC(=O)Nc1cc(C)ccc1OC | 100 | . | -4 | 91 | . | 110
Cc1sc2nc3c(C(=O)N4CCN(c5ccccn5)CC4)cccn3c(=O)c2c1C | . | . | 1 | . | . | .
Cc1nc2ncnn2c(C)c1CCC(=O)N1CC(C)CC(C)C1 (configuration not stated) | 98 | . | 1 | 100 | . | 102
Cn1c(=O)c2c(nc(N3CCN(Cc4ccccc4)CC3)n2CCCc2ccccc2)n(C)c1=O | 89 | 0 | -16 | 74 | 40 | 67
Cc1ccc(S(=O)(=O)c2nc(-c3ccc(F)cc3)oc2SCC(=O)NCC2CCCO2)cc1 (configuration not stated) | 62 | . | -13 | 28* | -6 | 71
O=C(CCSc1nnc2scc(-c3ccccc3)n12)Nc1nc(-c2ccccc2)ns1 | 98 | -9 | -7 | 109 | 65* | 71
CCOc1cc(C2C(C#N)=C(N)OC(C)=C2C(C)=O)cc(Br)c1O (configuration not stated) | 104 | -6 | -19 | 84 | 10 | 102
CCCCCn1c(=O)[nH]c2cc(C(=O)NCc3ccco3)ccc2c1=O | 94 | . | -9 | 101 | . | 78
COc1cccc(NC(=O)Cn2c(=O)n(CC3CCCO3)c(=O)c3ccccc32)c1 (configuration not stated) | 108 | . | 0 | 83 | . | 104
Cc1ccc(-c2nc3cc(NS(=O)(=O)c4ccc(C)cc4)ccc3o2)cc1 | 102 | . | -13 | 89 | . | 77
COc1ccc2nc(NC(=O)C3COc4ccccc4O3)sc2c1 (configuration not stated) | 101 | 2 | -9 | 84 | 93* | 86
COc1ccc2c(c1)-c1nc(NC(=O)c3ccco3)sc1CC2 | 106 | . | . | 39* | 37 | 100
c1ccc2c(c1)[nH]c1c(N3CCSCC3)ncnc12 | 83 | . | 18 | 63 | 7 | 71
CCOC(=O)c1nnn(CC(=O)N2N=C(c3ccc(Cl)cc3)CC2c2ccc(OC)cc2)c1C(=O)OCC (configuration not stated) | 81 | . | -11 | 74 | . | 80
Cc1cc(C)c2cc(CN(CCO)C(=O)Nc3ccc(F)cc3)c(=O)[nH]c2c1 | 95 | 2 | 5 | 38* | -10 | 88
